According to ChEMBL document CHEMBL4382210, “Identification of novel benzothiopyranone compounds against Mycobacterium tuberculosis through scaffold morphing from benzothiazinones” (Eur J Med Chem, 2018):
Converted amounts (≈) assume the structure as drawn.

Assays:
[1] = system: Mycobacterium tuberculosis; assay: Antimicrobial activity against multi drug-resistant Mycobacterium tuberculosis 12611 after 7 days by MABA; type: functional; conditions: Mycobacterium tuberculosis, 12611, 168 h
Method in brief: (§1)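 Strain H37Rv or clinical isolates grown to late log phase in 7H9-ADC-TG, washed, resuspended in PBS, filtered (8 µm) and frozen. On day 7 Tween 80 and alamar blue added, read 16–24 h later (ex 530/em 590). MIC = lowest concentration giving ≥90% fluorescence reduction versus bacterium-only controls.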

[2] = system: Mycobacterium tuberculosis; assay: Antimicrobial activity against multi drug-resistant Mycobacterium tuberculosis 14231 after 7 days by MABA; type: functional; conditions: Mycobacterium tuberculosis, 14231, 168 h; method in brief: as §1

SMILES	MIC90 [1] [µg/mL]	MIC90 [2] [µg/mL]
O=c1cc(N2CCN(Cc3ccccc3)CC2)sc2c([N+](=O)[O-])cc(C(F)(F)F)cc12	0.011 (≈ 0.0245 µM)	0.023 (≈ 0.0512 µM)
CO[C@H]1/C=C/O[C@@]2(C)Oc3c(C)c(O)c4c(O)c(c(/C=N/N5CCN(C)CC5)c(O)c4c3C2=O)NC(=O)/C(C)=C\C=C\[C@H](C)[C@H](O)[C@@H](C)[C@@H](O)[C@@H](C)[C@H](OC(C)=O)[C@@H]1C [RIFAMPIN]	> 40	> 40
NNC(=O)c1ccncc1 [ISONIAZID]	19.5 (≈ 142 µM)	> 40
O=c1nc(N2CCN(CC3CCCCC3)CC2)sc2c([N+](=O)[O-])cc(C(F)(F)F)cc12 [MACOZINONE]	< 0.002	< 0.002
O=c1cc(N2CCN(CC3CCCCC3)CC2)sc2c([N+](=O)[O-])cc(C(F)(F)F)cc12	< 0.002	< 0.002
